An excerpt weighted towards active compounds, which were near 3.1% of everything screened.
GPR7 antagonist = blocks human GPR7 receptor signaling; inhibition, % at 4.4 µM; P48145; AID 1861; GPR7-expressing cells, fluorescence antagonist assay; 290,000 compounds, 1.1% hits; in the data active = inhibition above about 16%, passing the limit was not always enough;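 also: cells stimulated with the agonist NPW; 0% = agonist with vehicle and 100% = vehicle without agonist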
Target sequence (P48145 whole entry, looked up): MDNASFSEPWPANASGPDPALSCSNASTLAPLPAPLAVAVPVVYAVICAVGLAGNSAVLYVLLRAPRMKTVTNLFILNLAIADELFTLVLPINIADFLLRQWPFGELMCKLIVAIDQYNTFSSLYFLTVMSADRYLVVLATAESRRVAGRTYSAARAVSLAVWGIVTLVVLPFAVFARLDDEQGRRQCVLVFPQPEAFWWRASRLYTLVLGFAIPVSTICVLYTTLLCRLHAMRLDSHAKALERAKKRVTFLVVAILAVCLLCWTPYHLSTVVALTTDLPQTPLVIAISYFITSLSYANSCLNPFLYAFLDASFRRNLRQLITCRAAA
OX1R antag-1 = blocks the human orexin 1 receptor | O43613 | CHO/OX1R cells, Fluo-8 calcium fluorescence, orexin A | inhibition, % at 5 µM | 330,000 compounds, 0.43% hits | AID 434989;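 active = inhibition above its plate's threshold, mean inhibition of all tested compounds on the plate plus 3 SD, cut at about 37% in these data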;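 also: 0% = orexin A challenge wells and 100% = SB-334867-A antagonist wells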
CHO parental Ca = counter-screen for OX1R antagonists: effect in parental CHO cells | inhibition, % at 5.6 µM | 330,000 compounds, 0.63% hits | AID 463079 | parental CHO-K1, ATP-induced calcium, Fluo-8 fluorescence;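 active = inhibition above that plate's mean sample inhibition plus 3 SD, cut at about 26% in these data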;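 also: 0% = ATP-challenged DMSO wells and 100% = DMSO wells without ATP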
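Material: Parental CHO cells | Reagent: ATP | Compound dosing: Single nominal dose of 5.6 µM per compound | Detection: Intracellular calcium via Fluo-8 no-wash fluorescent dye | Read-out: % inhibition of ATP-induced calcium mobilization | Benchmarks: Low control ATP plus DMSO, high control DMSO only | Replicates: Singlicate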
OX1R antag-2 = OX1R (human) antagonism. OX1R-expressing cells, FRET antagonist read-out. 330,000 compounds, 1.8% hits. AID 485270. inhibition, % at 6.6 µM; in the data active = inhibition mostly above about 38%, no sharp cut-off; inactive = mostly below about 40%;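 also: 0% = agonist challenge alone and 100% = reference antagonist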
GalR3 antag = human GalR3 antagonism; 360,000 compounds, 0.44% hits; HEK293 GalR3-CNG cAMP membrane potential fluorescence; galR3 body fused to GalR1 C-terminus; inhibition, % at 3 µM; O60755;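 active = inhibition above the screen-wide average plus 3 SD, cut at about 13% in these data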;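 also: forskolin and galanin both at EC90 stimulate the cells; cAMP rise reported by CNG channel membrane potential dye signal; 0% = forskolin plus galanin with DMSO and 100% = forskolin alone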
Target sequence (O60755 1-299 limits assumed): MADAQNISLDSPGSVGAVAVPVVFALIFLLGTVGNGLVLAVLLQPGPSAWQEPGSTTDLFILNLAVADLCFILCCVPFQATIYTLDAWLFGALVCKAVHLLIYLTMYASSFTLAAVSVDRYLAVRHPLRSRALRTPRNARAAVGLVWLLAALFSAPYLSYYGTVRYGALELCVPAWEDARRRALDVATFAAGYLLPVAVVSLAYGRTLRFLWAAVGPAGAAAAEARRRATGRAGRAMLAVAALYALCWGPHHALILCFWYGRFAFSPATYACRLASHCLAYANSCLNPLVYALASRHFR
An asterisk follows results filed as active; x = no result given; + = active, no number.

SMILES	GPR7 antagonist	OX1R antag-1	CHO parental Ca	OX1R antag-2	GalR3 antag
O=C(c1ccco1)N1CCN(C(=S)Nc2ccc(F)c(Cl)c2)CC1	-8	-5	-2	13	-5
CC1CCC(NC(=O)CCS(=O)(=O)c2ccc3c(c2)oc(=O)n3C)CC1 (stereo not given)	-12	-16	-18	2	-1
COc1coc(/C=C/C(=O)O)cc1=O	7	-2	-8	20	6
O=C(Cc1coc2ccc3ccccc3c12)NC1CCCc2ccccc21 (stereo not given)	4	-2	-36	66*	-8
Cc1cccn2c(=O)c3cc(C(=O)NCc4cccnc4)c(=N)n(C(C)C)c3nc12	8	-16	14	41*	-3
CCNC(=O)N1CCN(c2ccc(N3CCN(C(=O)NCC)[C@@H](C)C3)c(C)c2)[C@H](C)C1	x	x	x	x	-5
CCN(CC)c1ccc(/C=C/C(=O)C2C(=O)C=C(C)OC2=O)cc1 (stereo not given)	3	98*	75*	14	-4
CCc1ccc(S(=O)(=O)NCc2csc(-c3cccnc3)n2)s1	12	8	-21	64*	x
COC(=O)[C@]1(CC(C)C)NC=C(C(=O)c2ccccc2)[C@@H]1c1cccs1	x	x	x	x	-6
CN(C)C/C=C/C(O)(c1ccccc1)c1ccccc1	-10	11	-9	-3	-3
N#Cc1ccsc1NC(=O)COC(=O)c1cc2ccccc2cc1O	-6	-8	-14	41*	-4
Cc1cccc(-n2c(=O)c(C#N)cc3c(=O)n4ccccc4nc32)c1	1	-11	-17	60*	-1
CC(C)n1ncc2c(C(=O)NCc3cccnc3)cc(C3CC3)nc21	x	x	x	x	-6
COc1ccc(C(=O)NCCCNC(=O)c2cc3ccccc3[nH]2)cc1OC	-17	-5	-22	70*	-8
CCS(=O)(=O)c1ccc(O)c(NC(=O)CCCC(=O)O)c1	6	-9	-4	4	-4
CCc1c(Cc2cccc(F)c2)ncn1CCc1ccccc1OC	x	x	x	x	-7
COc1ccc(-c2cc(C(=O)OC(C)C(=O)Nc3c(C)n(C)n(-c4ccccc4)c3=O)c3ccccc3n2)cc1 (stereo not given)	0	-1	-21	62*	-5
Cc1ccccc1S(=O)(=O)N1C(c2ccc(Cl)c(Cl)c2)CC=C(C(=O)O)C1c1cccc(Br)c1 (stereo not given)	x	x	x	x	-3
COc1ccccc1OCC(=O)Nc1ccccc1C(=O)NCc1cccnc1	-9	-18	-25	8	-3
O=[N+]([O-])c1ccc(O)c(/C=N/n2cnc3ccccc32)c1	-3	19	-8	48*	-2
Cc1ccc(-c2cc(C(=O)N3N=C(C(F)F)CC3(O)C(F)F)c3ccccc3n2)cc1C (stereo not given)	-14	10	45*	26	-8
Cc1c(C(=O)O)cccc1-c1ccc(/C=C2\SC(=O)NC2=O)o1	5	0	-8	56*	-9
c1ccc(CCNc2ncnc3scc(C4COc5ccccc5O4)c23)cc1 (stereo not given)	-17	17	51*	17	-4
CCc1c2c(nc3ccc(OC(=O)N4CCC(N5CCCCC5)CC4)cc13)-c1cc3c(c(=O)n1C2)COC(=O)[C@]3(O)CC	x	-25	-5	53*	x
CCOc1ccc(NC(=O)C2CC(=O)N(CCc3ccc(OC)c(OC)c3)C2)cc1OCC (stereo not given)	x	-18	-19	11	-3
SMILES	GPR7 antagonist	OX1R antag-1	CHO parental Ca	OX1R antag-2	GalR3 antag
CCc1noc(C)c1C(=O)Nc1nc(-c2ccc(NC(C)=O)cc2)cs1	x	-1	-3	58*	-3
COc1ccc(OC)c(Nc2cc3ccccc3c(=O)[nH]2)c1	x	-21	-11	68*	-9
CC(C)(C)NC(=O)CN(c1cccc([N+](=O)[O-])c1)S(=O)(=O)c1ccccc1	-1	-20	-20	2	1
c1cc(-c2cc3cc4c(cc3cn2)OCO4)cs1	x	20	-1	70*	-5
Cc1ccc(C(=O)OCC(=O)c2c(N)n(C)c(=O)n(C)c2=O)cc1S(=O)(=O)N1CCOCC1	x	-19	-21	4	-5
Cc1ccc(C)c(S(=O)(=O)N2CCCCC2CCNC(=O)C(=O)NCCc2ccco2)c1 (stereo not given)	x	-2	-29	55*	-5
O=C(O)CCn1c(SCc2cccc3ccccc23)nc2ccccc21	4	-26	-8	68*	4
COc1ccc(-n2nc3cc(N)c(Br)cc3n2)cc1	-18	-16	-6	43*	-5
COc1ccc(Br)cc1/C=N/NC(=O)c1ccc2nc[nH]c2c1	-7	3	-4	41*	0
CCCN1/C(=C(\C#N)C2=NS(=O)(=O)c3ccccc32)N(C)c2ccccc21	x	x	x	x	-4
CC[C@H](C)[C@H](NC(=O)c1ccc(Cl)cc1)C(=O)OCC(=O)c1ccc2c(c1)NC(=O)CO2	-9	59*	83*	20	-8
CN1OC[C@@H]2CN(C(=O)c3ccc(C#N)cc3)[C@H](c3cccc(Br)c3)C[C@@H]21	x	x	x	x	0
Cc1ccc(C)c(N2CCN(C(=O)CCS(=O)(=O)c3cccc4nonc34)CC2)c1	-6	4	-9	23	-8
COc1ccc(OC)c(NC(=O)c2cc(-c3cc(C)cc(C)c3O)n[nH]2)c1	-11	27	-17	62*	-3
CCN(CC)c1ccc2cc(C=O)c(=O)oc2c1	4	38	50*	116*	-2
Cc1cc(-c2cccc([N+](=O)[O-])c2)nc2ccccc12	10	-8	-6	69*	2
O=C(NCC(c1ccco1)N1CCCC1)c1ccccc1Sc1ccc(C(F)(F)F)cc1[N+](=O)[O-] (stereo not given)	x	-24	-23	25	-2
O=[N+]([O-])c1c(NCCCO)cc(N2CCCCCC2)c2nonc12	-8	-38	-15	37*	0
O=C(N/N=C/c1ccc(Cl)cc1Cl)c1ccc2nc[nH]c2c1	-9	-26	-8	35*	0
CCOc1ccc(S(=O)(=O)N2CCN(c3ccc(C)cc3C)CC2)cc1	-10	-18	27*	9	x
CCOc1cccc(-c2c(C(=O)N/N=C/c3ccsc3)nnn2-c2nonc2N)c1	-16	-19	-13	3	0
C#CCn1c(S(=O)(=O)Cc2ccc(OC)cc2)nc(-c2ccccc2)c1-c1ccccc1	25	-8	-23	58*	-8
Cc1cc2c(nc1C)CCCN2Cc1ccccc1C(F)(F)F	x	x	x	x	-7
Oc1[nH]c(=S)sc1/C=C1\C(c2ccccc2)=Nc2ccccc21	5	23	18	76*	-3
O=C(c1ccco1)N1CCN(C2CN(Cc3ccc([N+](=O)[O-])cc3)S(=O)(=O)C2)CC1 (stereo not given)	x	x	x	x	-1
O=C(NCC(=O)N1CCN(Cc2ccccc2)CC1)c1cc(Cl)cc([N+](=O)[O-])c1	x	-11	-2	34*	-6
Nc1ccc2nc3c(=O)n(C4CCCCC4)c(=O)[nH]c3nc2c1	5	46*	39*	53	-5
C=Cc1ccc(Cn2nc(-c3ccc(C)cc3)ccc2=O)cc1	33	-4	44*	23	-9
Cc1ccccc1CS(=O)(=O)c1nnc([C@H](CC(C)C)NC(=O)OC(C)(C)C)o1	16	10	43*	12	-3
Cc1cc(C)c(NC(=O)COC(=O)c2ccc([N+](=O)[O-])s2)c(C)c1	3	-2	-5	30	-2
